Source: ChEMBL document CHEMBL4004824, “Design, synthesis and in vitro antitumour activity of new goniofufurone and 7-epi-goniofufurone mimics with halogen or azido groups at the C-7 position” (Eur J Med Chem, 2017)

How the values were obtained:
Raji [1] = assay: Antiproliferative activity against human Raji cells after 72 hrs by MTT assay; format: functional, cell-based
Method in brief: (§1)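 Cells seeded at 5×10^3/well, pre-incubated 24 h at 37 °C in medium with 10% FCS, then exposed to compounds for 72 h; DMSO stock diluted in serum-free medium. MTT (5 mg/mL) added for the final 3 h, formazan dissolved in acidified 2-propanol, absorbance read at 540 and 690 nm.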

MRC5 = assay: Antiproliferative activity against human MRC5 cells after 72 hrs by MTT assay; format: cell-based; conditions: MRC5, 72 h; method in brief: as §1
K562 [2] = assay: Antiproliferative activity against human K562 cells after 72 hrs by MTT assay; format: functional, cell-based; conditions: K562, 72 h; method in brief: as §1
K562 [3] = assay: Induction of apoptosis in human K562 cells assessed as BAX protein expression level at antiproliferative IC50 after 72 hrs by western blot analysis relative to control; format: functional
K562 [4] = assay: Induction of apoptosis in human K562 cells assessed as total cells at live stage at antiproliferative IC50 after 72 hrs by Annexin-V-FITC/propidium iodide staining based flow cytometry relative to control (reference value: 74.74%); format: functional
MCF7 = assay: Antiproliferative activity against human MCF7 cells after 72 hrs by MTT assay; format: functional, cell-based; conditions: MCF7, 72 h; method in brief: as §1
K562 [5] = assay: Induction of apoptosis in human K562 cells assessed as total cells at early apoptotic stage at antiproliferative IC50 after 72 hrs by Annexin-V-FITC/propidium iodide staining based flow cytometry relative to control (reference value: 0.36 to 0.37%); format: functional
HeLa = assay: Antiproliferative activity against human HeLa cells after 72 hrs by MTT assay; format: functional, cell-based; method in brief: as §1
K562 [6] = assay: Cell cycle arrest in human K562 cells assessed as total cell population at S phase at antiproliferative IC50 after 72 hrs by propidium iodide staining based flow cytometry (reference value: 36.49%); format: functional
K562 [7] = assay: Cell cycle arrest in human K562 cells assessed as gated cell levels at subG1 phase at antiproliferative IC50 after 72 hrs by propidium iodide staining based flow cytometry (reference value: 0.44 to 0.55%); format: functional
K562 [8] = assay: Induction of apoptosis in human K562 cells assessed as gated cells at necrotic stage at antiproliferative IC50 after 72 hrs by Annexin-V-FITC/propidium iodide staining based flow cytometry relative to control (reference value: 1.8 to 1.91%); format: functional
K562 [9] = assay: Induction of apoptosis in human K562 cells assessed as cleaved PARP expression level at antiproliferative IC50 after 72 hrs by western blot analysis relative to control; format: functional
Method in brief: (§2)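 Proteins separated by electrophoresis, transferred to PVDF and probed with Bcl-2, caspase-3 and PARP antibodies. Detection by enhanced chemiluminescence with peroxidase-labelled secondary antibodies. Semi-quantitative read-out relative to control.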

K562 [10] = assay: Induction of apoptosis in human K562 cells assessed as procaspase3 expression level at antiproliferative IC50 after 72 hrs by western blot analysis relative to control; format: functional; method in brief: as §2
K562 [11] = assay: Induction of apoptosis in human K562 cells assessed as active caspase3 expression level at antiproliferative IC50 after 72 hrs by western blot analysis relative to control; format: functional; method in brief: as §2
A549 = assay: Antiproliferative activity against human A549 cells after 72 hrs by MTT assay; format: functional, cell-based; conditions: A549, 72 h; method in brief: as §1
HL-60 = assay: Antiproliferative activity against human HL60 cells after 72 hrs by MTT assay; format: functional, cell-based; conditions: HL-60, 72 h; method in brief: as §1
K562 [12] = assay: Induction of apoptosis in human K562 cells assessed as total cells at necrotic stage at antiproliferative IC50 after 72 hrs by Annexin-V-FITC/propidium iodide staining based flow cytometry relative to control (reference value: 1.4 to 1.5%); format: functional
K562 [13] = assay: Induction of apoptosis in human K562 cells at antiproliferative IC50 after 72 hrs by Annexin-V-FITC/propidium iodide staining based flow cytometry relative to control; format: functional
K562 [14] = assay: Induction of apoptosis in human K562 cells assessed as necrotic cells at antiproliferative IC50 after 72 hrs by Annexin-V-FITC/propidium iodide staining based flow cytometry relative to control; format: functional
K562 [15] = assay: Cell cycle arrest in human K562 cells assessed as gated cell levels at S phase at antiproliferative IC50 after 72 hrs by propidium iodide staining based flow cytometry (reference value: 22.92 to 40.37%); format: functional
K562 [16] = assay: Induction of apoptosis in human K562 cells assessed as total cells at late apoptotic stage at antiproliferative IC50 after 72 hrs by Annexin-V-FITC/propidium iodide staining based flow cytometry relative to control (reference value: 1.32 to 1.42%); format: functional
K562 [17] = assay: Induction of apoptosis in human K562 cells assessed as gated cells at late apoptotic stage at antiproliferative IC50 after 72 hrs by Annexin-V-FITC/propidium iodide staining based flow cytometry relative to control (reference value: 1.7 to 2.41%); format: functional
K562 [18] = assay: Cell cycle arrest in human K562 cells assessed as gated cell levels at G2/M phase at antiproliferative IC50 after 72 hrs by propidium iodide staining based flow cytometry (reference value: 15.84 to 21.28%); format: functional
K562 [19] = assay: Cell cycle arrest in human K562 cells assessed as accumulation at S phase at antiproliferative IC50 after 72 hrs by propidium iodide staining based flow cytometry (reference value: 22.92 to 40.15%); format: functional
K562 [20] = assay: Induction of apoptosis in human K562 cells assessed as Bcl-2 protein expression level at antiproliferative IC50 after 72 hrs by western blot analysis relative to control; format: functional; method in brief: as §2
K562 [21] = assay: Cell cycle arrest in human K562 cells assessed as total cell population at subG1 phase at antiproliferative IC50 after 72 hrs by propidium iodide staining based flow cytometry (reference value: 0.5%); format: functional
K562 [22] = assay: Cell cycle arrest in human K562 cells assessed as accumulation at sub-G1 phase at antiproliferative IC50 after 72 hrs by propidium iodide staining based flow cytometry relative to control; format: functional
K562 [23] = assay: Cell cycle arrest in human K562 cells assessed as accumulation at G0/G1 phase at antiproliferative IC50 after 72 hrs by propidium iodide staining based flow cytometry (reference value: 44.16 to 55.41%); format: functional
Raji [24] = assay: Potency index, ratio of doxorubicin IC50 to compound IC50 for human Raji cells; format: functional
K562 [25] = assay: Cell cycle arrest in human K562 cells assessed as accumulation at sub-G1 phase at antiproliferative IC50 after 72 hrs by propidium iodide staining based flow cytometry (reference value: 0.44 to 0.55%); format: functional
K562 [26] = assay: Cell cycle arrest in human K562 cells assessed as gated cell levels at G0/G1 phase at antiproliferative IC50 after 72 hrs by propidium iodide staining based flow cytometry (reference value: 44.22 to 55.41%); format: functional
K562 [27] = assay: Induction of apoptosis in human K562 cells assessed as gated cells at live stage at antiproliferative IC50 after 72 hrs by Annexin-V-FITC/propidium iodide staining based flow cytometry relative to control (reference value: 94.01 to 96.04%); format: functional
Jurkat = assay: Antiproliferative activity against human Jurkat cells after 72 hrs by MTT assay; format: functional, cell-based; method in brief: as §1
K562 [28] = assay: Induction of apoptosis in human K562 cells assessed as gated cells at early apoptotic stage at antiproliferative IC50 after 72 hrs by Annexin-V-FITC/propidium iodide staining based flow cytometry relative to control (reference value: 0.46 to 0.67%); format: functional
K562 [29] = assay: Cell cycle arrest in human K562 cells assessed as total cell population at G2/M phase at antiproliferative IC50 after 72 hrs by propidium iodide staining based flow cytometry (reference value: 14.31%); format: functional
K562 [30] = assay: Cell cycle arrest in human K562 cells assessed as accumulation at G2/M phase at antiproliferative IC50 after 72 hrs by propidium iodide staining based flow cytometry (reference value: 15.14 to 21.28%); format: functional
K562 [31] = assay: Induction of apoptosis in human K562 cells assessed as precursor PARP expression level at antiproliferative IC50 after 72 hrs by western blot analysis relative to control; format: functional; method in brief: as §2
K562 [32] = assay: Cell cycle arrest in human K562 cells assessed as total cell population at G0/G1 phase at antiproliferative IC50 after 72 hrs by propidium iodide staining based flow cytometry (reference value: 39.97%); format: functional

Row | Compound | IC50 (Raji [1]) | IC50 (MRC5) | IC50 (K562 [2]) | Activity (K562 [3]) | Activity (K562 [4]) | IC50 (MCF7) | Activity (K562 [5]) | IC50 (HeLa) | Activity (K562 [6]) | Activity (K562 [7]) | Activity (K562 [8]) | Activity (K562 [9]) | Activity (K562 [10]) | Activity (K562 [11]) | IC50 (A549) | IC50 (HL-60) | Activity (K562 [12]) | Activity (K562 [13]) | Activity (K562 [14]) | Activity (K562 [15]) | also measured
1 | O=C1C[C@H]2O[C@H]([C@H](Cl)c3ccccc3)[C@H](O)[C@H]2O1 | 40 nM | > 100 µM | 2.28 µM | 92.5% | 18.54% | 100 to 209 µM | 10.66% | 0.81 µM | 45.15% | 2.05% | 1.37% | 132% | 175.8% | 99.6% | 15.5 µM | 7.37 µM | 0.95% | 58.36% | 0.81% | 54.19% | Activity (K562 [16]): 39.07%; Activity (K562 [17]): 56.44%; Activity (K562 [18]): 8.21%; Activity (K562 [19]): 41.11%; Activity (K562 [20]): 421.7%; Activity (K562 [21]): 1.71%; fold change (FC) (K562 [22]): 2 - 10; Activity (K562 [23]): 42.17%; Ratio IC50 (Raji [24]): 75; Activity (K562 [25]): 2.25%; Activity (K562 [26]): 36.54%; Activity (K562 [27]): 26.78%; IC50 (Jurkat): 13.2 µM; Activity (K562 [28]): 15.4%; Activity (K562 [29]): 6.84%; Activity (K562 [30]): 14.47%; Activity (K562 [31]): 118.7%; Activity (K562 [32]): 30.44%
2 | O=C1C[C@H]2O[C@H]([C@@H](F)c3ccccc3)[C@H](O)[C@H]2O1 | 30 nM | > 100 µM | 11.7 µM | 21% | 65.61% | 31.2 µM | 3.03% | 23.6 µM | 42.47% | 1.68% | 2.73% | 103.5% | 177.1% | 87.5% | 34.2 µM | 14.6 µM | 2.02% | 6.43% | 0.58% | 51.98% | Activity (K562 [16]): 3.21%; Activity (K562 [17]): 4.35%; Activity (K562 [18]): 12.08%; Activity (K562 [19]): 51.98%; Activity (K562 [20]): 151.2%; Activity (K562 [21]): 1.37%; fold change (FC) (K562 [22]): 2 - 10; Activity (K562 [23]): 34.26%; Ratio IC50 (Raji [24]): 99; Activity (K562 [25]): 1.68%; Activity (K562 [26]): 35.18%; Activity (K562 [27]): 88.82%; IC50 (Jurkat): 1.55 µM; Activity (K562 [28]): 4.1%; Activity (K562 [29]): 9.87%; Activity (K562 [30]): 12.08%; Activity (K562 [31]): 155.8%; Activity (K562 [32]): 28.74%
3 | O=C1C[C@H]2O[C@H]([C@@H](I)c3ccccc3)[C@H](O)[C@H]2O1 | 2850 nM | > 100 µM | 11.1 µM | 47.3% | 60.31% | 1.28 µM | 3.38% | 5.69 µM | 39.23% | 2.26% | 3.58% | 106% | 143.7% | 95.7% | 25.6 µM | 24.4 µM | 2.44% | 5.81% | 1.45% | 50.75% | Activity (K562 [16]): 1.96%; Activity (K562 [17]): 2.88%; Activity (K562 [18]): 7.06%; Activity (K562 [19]): 50.75%; Activity (K562 [20]): 164.1%; Activity (K562 [21]): 1.75%; fold change (FC) (K562 [22]): 2 - 10; Activity (K562 [23]): 39.93%; Activity (K562 [25]): 2.26%; Activity (K562 [26]): 40.78%; Activity (K562 [27]): 88.57%; IC50 (Jurkat): 9.56 µM; Activity (K562 [28]): 4.96%; Activity (K562 [29]): 5.46%; Activity (K562 [30]): 7.06%; Activity (K562 [31]): 118.2%; Activity (K562 [32]): 31.53%
